From PubChem BioAssay
Runt-SMMHC FRET: Runt domain-CBFb-SMMHC interaction inhibition; Cerulean-Runt/Venus-CBFb-SMMHC FRET ratio 530/480, 1 h; inhibition, % at 20 µM; actives 0.74% (n = 220,000); Q01196+Q13951; AID 1434;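 active = mean inhibition across duplicate retests at 20 µM reaching about 50%, limit read from the data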;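 also: 0% = DMSO wells and 100% = wells with excess untagged CBFb-SMMHC; inhibitors lower the FRET ratio by blocking Runt binding to CBFb-SMMHC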
Target sequence (Q01196 whole entry, looked up, the tested form may be a part): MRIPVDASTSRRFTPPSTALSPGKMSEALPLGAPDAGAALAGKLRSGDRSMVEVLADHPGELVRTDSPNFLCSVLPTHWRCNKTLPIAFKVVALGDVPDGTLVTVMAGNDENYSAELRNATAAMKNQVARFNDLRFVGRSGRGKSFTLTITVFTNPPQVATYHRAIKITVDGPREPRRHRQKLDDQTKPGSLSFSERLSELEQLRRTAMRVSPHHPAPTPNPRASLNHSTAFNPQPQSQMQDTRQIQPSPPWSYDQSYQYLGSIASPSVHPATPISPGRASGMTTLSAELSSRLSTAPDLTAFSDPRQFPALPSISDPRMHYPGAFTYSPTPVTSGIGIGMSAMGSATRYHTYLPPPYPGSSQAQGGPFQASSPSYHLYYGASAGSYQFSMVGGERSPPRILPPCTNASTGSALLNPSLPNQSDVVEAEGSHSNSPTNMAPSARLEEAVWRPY
Target sequence (Q13951 whole entry, looked up, the tested form may be a part): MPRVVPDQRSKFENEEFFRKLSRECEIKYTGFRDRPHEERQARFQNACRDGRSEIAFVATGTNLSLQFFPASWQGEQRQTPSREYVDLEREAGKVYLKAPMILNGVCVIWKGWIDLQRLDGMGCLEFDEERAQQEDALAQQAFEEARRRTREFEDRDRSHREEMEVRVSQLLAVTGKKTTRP
Runt-CBFb FRET: Runt domain-CBFb interaction inhibition | Q01196+Q13951 | Cerulean-Runt/Venus-CBFb FRET ratio 530/480, 1 h | inhibition, % at 20 µM | actives 0.46% (n = 220,000);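 active = inhibition over about 50% at 20 µM in the single-dose screen, limit read from the data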;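 also: 0% = DMSO wells and 100% = excess unlabeled CBFb competitor control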
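System: Cerulean-labeled Runt domain protein | Quantity: 100 nM of each labeled protein | Schedule: 1 h compound exposure, room temperature | Detection: Fluorescence energy transfer, 422 nm excitation, 530/480 nm emission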
m-calpain inh: blocks pig calpain II enzyme activity. purified calpain II, fluorogenic peptide substrate, 30 min. inhibition, % at 16 µM. actives 0.37% (n = 220,000). AID 1236;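 active = inhibition above about 50%, limit read from the data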
RanGTP-Imp inh: inhibitors of RanGTP-importin-beta interaction, primary screen, biochemical, FRET, CFP-Ran, YFP-importin-beta, homogeneous | cell-free CFP-Ran/YFP-importin-beta FRET ratio | inhibition, % (no concentration beside the values) | actives 1.1% (n = 300,000) | AID 2216;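 active = more than half of the replicate wells show a fall in the fluorescence ratio signal beyond about 16%, limit read from the data, passing the limit was not always enough; inconclusive = exactly half of the replicate wells pass the set limit; inactive = fewer than half of replicates pass the limit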;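 also: 0% = DMSO wells and 100% = Ran loaded with GDP instead of GTP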
FAS TE block: blocks the thioesterase domain of human fatty acid synthase; actives 0.67% (n = 360,000); recombinant FAS-TE, OMFH fluorogenic substrate, fluorescence endpoint; AID 602261; inhibition, % at 15 µM; P49327;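 active = compounds whose normalised, plate-corrected inhibition of enzyme fluorescence in the single-dose primary screen is 50% or more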;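 also: 0% = DMSO with enzyme and 100% = substrate without enzyme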
FAS-TE inh conf: confirmation of human fatty acid synthase thioesterase inhibitors; shares compounds with FAS TE block; recombinant FAS-TE, OMFH fluorogenic substrate, fluorescence; inhibition, % at 15 µM; actives 45% (n = 2,300); AID 624325;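 active = compounds inhibiting the enzyme by at least 50% at 15 µM in any one of the replicates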;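 also: 0% = enzyme with DMSO only and 100% = wells lacking enzyme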
Starred values were filed as active, the others as inactive; ? = inconclusive; · = no result shown. This is a sample that favours compounds with a hit; in the whole collection about 2.1% have one here.

SMILES | Runt-SMMHC FRET | Runt-CBFb FRET | m-calpain inh | RanGTP-Imp inh | FAS TE block | FAS-TE inh conf
CC1=C(C(=O)OCC(C)C)C(c2cc3c(cc2Br)OCO3)NC(=O)N1C (stereo unspecified) | 0 | -3 | 30 | 2 | 12 | ·
Cc1cc(=O)[nH]c(N2CCCCC2)n1 | · | · | · | · | -7 | ·
COc1ccc(C)cc1S(=O)(=O)N(CC(=O)Nc1cc([N+](=O)[O-])ccc1C)c1ccc(C)c(C)c1 | 1 | 2 | -27 | -2 | 65* | 19
O=C(COc1ccc(Br)cc1)NCCCNC(=O)c1cnccn1 | · | · | · | 2 | -4 | ·
O=C(CCCn1c(SCc2cccc([N+](=O)[O-])c2)nc2ccccc2c1=O)NCC1CCCO1 (stereo unspecified) | -1 | -3 | -37 | -2 | 86* | 30
CN[C@@H]1CC[C@H](c2ccc(Cl)c(Cl)c2)c2ccccc21 | · | · | · | -2 | 1 | ·
CN(C)CCNC(=O)CNC(=S)N(CCCN1CCOCC1)Cc1cccs1 | -3 | -1 | 20 | 0 | -4 | ·
CCCCCOc1ccc(C(=O)Nc2ccc(S(=O)(=O)Nc3cc(C)on3)cc2)cc1 | · | · | · | 1 | -1 | ·
O=C(Nc1cccc2[nH]ncc12)NS(=O)(=O)c1ccccc1 | · | · | · | 6 | -14 | ·
CCCn1c(CCC(=O)O)ccc1-c1cccs1 | 26 | 11 | -72 | ? | -5 | ·
N#Cc1cccc(-n2c(-c3ccccc3)nnc2-c2ccccc2)c1C#N | 1 | 1 | -97 | -1 | 58* | 17
O=C(O)/C(=C/c1ccc(Cl)c([N+](=O)[O-])c1)c1ccc(S(=O)(=O)N2CCCCC2)s1 | · | · | · | · | 56* | 53*
Cc1c(C(=O)OCCOc2ccc(Br)cc2)sc(=S)n1C | -8 | -2 | 24 | 2 | 69* | 63*
CC(C)(C)N1C(=O)[C@H]2[C@@H](c3ccc(Br)cc3)N3C(=O)N(c4cccc(F)c4)C(=O)[C@@]3(Cc3ccccc3)[C@H]2C1=O | · | · | · | 3 | 92* | 36*
NNc1nc(-c2ccccc2Cl)c2cc(Br)ccc2n1 | · | · | · | 3 | -2 | ·
Cn1c(-c2cccc([N+](=O)[O-])c2)cnc1NCc1cccc([N+](=O)[O-])c1 | 0 | -2 | 0 | 5 | 55* | 28
CCN(CC)C(=O)[C@H]1C[C@H](CC(=O)NCc2ccco2)C(=O)N2CCc3c([nH]c4cc(CCC(=O)N(C)C)ccc34)[C@]12C | · | · | · | · | -9 | ·
Cc1ccccc1-n1c(SCC(=O)c2c(N)n(C)c(=O)n(C)c2=O)nc2sc3c(c2c1=O)CCCC3 | 1 | -2 | -32 | ? | 90* | 32
CCOC(=O)CCSc1nc2c(c(C(F)(F)F)c1C#N)CCC2 | 1 | -3 | -7 | 4 | 71* | 65*
O=C(COC(=O)COc1ccc(Cl)cc1)NC1CCCCCC1 | · | · | · | · | -3 | ·
CCOc1cc(C2C3=C(CC(C)(C)CC3=O)N(CCOC)C3=C2C(=O)CC(C)(C)C3)ccc1OC | · | · | · | 2 | -4 | ·
CCOC1=C2CN(S(=O)(=O)c3ccccc3)[C@H](c3ccccc3)C[C@H]2n2c(=O)n(-c3ccccc3)c(=O)n2C1 | · | · | · | · | 80* | 13
C[C@@H]1CC[C@H](O)/C=C/C(=O)O[C@H](C)CC[C@H](O)/C=C/C(=O)O1 | -1 | 0 | -8 | 4 | -4 | ·
C[C@]12C(=O)N(c3ccc(F)cc3)C(=O)N1[C@H]1c3ccccc3OC[C@@H]1[C@H]2c1ccccc1 | · | · | · | · | 89* | 30
CC12CCC(=O)N1C(C(=O)N1CCN(c3ccc(C(F)(F)F)cc3[N+](=O)[O-])CC1)CS2 (stereo unspecified) | · | · | · | 4 | -8 | ·
SMILES | Runt-SMMHC FRET | Runt-CBFb FRET | m-calpain inh | RanGTP-Imp inh | FAS TE block | FAS-TE inh conf
COc1ccc(/C=C/C(=O)Nc2cc(S(=O)(=O)N3CCCCC3)ccc2N2CCCCC2)cc1OC | 0 | -4 | -65 | 0 | 90* | 8
FC(F)(F)c1cnc2c(-c3ccccc3)n[nH]c2c1 | -2 | -4 | -97 | 5 | -80 | ·
Fc1c(F)c(F)c(N/N=C/c2c[nH]c3ccccc23)c(F)c1F | -1 | 5 | 11 | 0 | 51* | 58*
COc1ccc(S(=O)(=O)N2CCOCC2)cc1C(=O)N(C)CCOc1ccc(Cl)cc1 | · | · | · | · | 3 | ·
COc1cc2c(cc1NC(=O)C(C)N1CCN(S(=O)(=O)c3ccccc3[N+](=O)[O-])CC1)oc1ccccc12 (stereo unspecified) | -10 | -2 | -79 | 6 | 54* | 12
CCn1c(SCC(=O)NCC2CCCO2)nnc1-c1c[nH]c2ccccc12 (stereo unspecified) | -3 | 4 | 16 | 5 | -5 | ·
CN1C(=S)SC(N(O)C(=O)Nc2ccccc2)C1(C)C (stereo unspecified) | -2 | -2 | -2 | -1 | -4 | ·
O=C(/C=C/c1cccs1)N1CCN(c2ccc(F)cc2)CC1 | 1 | 3 | 5 | -3 | 3 | ·
Cc1ccc(S(=O)(=O)Nc2cccc(-c3ccc4nncn4n3)c2)cc1 | · | · | · | -1 | 54* | 51*
O=C(NCCCN1CCCCC1)C1CCN(S(=O)(=O)N2CCC3(CC2)OCCO3)CC1 | · | · | · | 1 | -4 | ·
Cc1cccc(NC(=S)/N=C(\N)Nc2nc(C)c3ccccc3n2)c1 | 3 | 0 | -12 | 5 | 59* | 20
CC1=C(C(=O)OCC(Br)(Br)Br)C(c2cccc([N+](=O)[O-])c2)NC(=O)N1CCCC(=O)O (stereo unspecified) | · | · | · | 2 | 56* | 65*
CC(C)C[C@H](NC(=O)c1nc[nH]c1C(=O)NC1CCN(C(=O)OC(C)(C)C)CC1)C(=O)OCc1ccccc1 | -2 | -7 | 47 | 2 | 58* | 61*
Cc1cc(NC(=O)c2ccc3c(c2)C(=O)N(c2cccc(C)c2C)C3=O)no1 | · | · | · | -1 | -2 | ·
Cc1ccc(S(=O)(=O)c2c(C(=O)c3ccccc3)cnc3cc4c(cc23)OCCO4)cc1 | -17 | -2 | -87 | 3 | 70* | 37
O=C(Cc1n[nH]c(=O)c2ccccc12)NCc1ccc(Cl)cc1 | 0 | 2 | -4 | 2 | -3 | ·
CCn1c(CC(=O)Nc2ccccc2C)nnc1SCC(=O)NC1CCCC1 | · | · | · | 0 | 0 | ·
Cc1nn(-c2ccccc2)c(Cl)c1/C=N/NC(=O)CCNc1n[nH]c(=O)[nH]c1=O | -3 | -1 | -11 | -3 | · | ·
O=C(CC12CC3CC(CC(C3)C1)C2)NCC(=O)OCc1cc(=O)oc2ccc3ccccc3c12 | -2 | -1 | -357 | 3 | 55* | 15
Cc1ccc(S(=O)(=O)N2CCOCC2)cc1C(=O)OCC(=O)NCCc1ccc(F)cc1 | · | · | · | · | 1 | ·
O=C(NCCOc1ccccc1)c1cc([N+](=O)[O-])ccc1N1CCOCC1 | · | · | · | · | 57* | 30
